Results collected from several papers.
Each line is one published result; the experiments were not run side by side.
Sample: plasma

CN1CC[C@@H](c2c(O)cc(O)c3c(=O)cc(-c4ccc(C(F)(F)F)cc4Cl)oc23)[C@@H]1CO
Cmax (human; oral, 150 mg, patients): 245 ng/mL

Cc1ccc(C(=O)Nc2ccc(CN3CCN(C)CC3)c(C(F)(F)F)c2)cc1C#Cc1cnc2[nH]ncc2c1
Cmax (human; oral, 20 mg, single dose, fed, healthy volunteers): 5.02 ng/mL

Cn1cc(Nc2nc(N)nc(-c3cccc(-n4ccc5cc(C6CC6)cc(F)c5c4=O)c3CO)n2)cn1
Cmax (human; oral, 5 mg, single dose, fasted, suspension): 28.6 ng/mL

CC(C)n1c(Nc2cccnc2)nc2cnc(Nc3ccc(N4CCN(C)CC4)cc3)nc21
Cmax (male human; oral, 100 mg, single dose): 45.7 ng/mL

NS(=O)(=O)OC[C@@H]1C[C@@H](n2ccc3c(N[C@H]4CCc5ccccc54)ncnc32)C[C@@H]1O
Cmax (human; intravenous, 15 mg/m², patients): 127 ng/mL

Cl.[2H]C([2H])([2H])CC(=O)c1cnc(NC(=O)C2CC2)cc1Nc1cccc(-c2ncn(C([2H])([2H])[2H])n2)c1OC
Cmax (human; oral, 20 mg, multiple doses, once daily, fasted): 132 ng/mL

COc1ccc([C@@H](O)c2cc(-c3ncnc4cc(N5CCOCC5)ccc34)c(F)cc2Cl)nn1
Cmax (human; oral, 200 mg, single dose, patients): 854 ng/mL

CNC(=O)n1ccc2cc(Oc3ccnc(NC(=O)c4ccc(C5CCN(CCO)CC5)cc4)c3)c(OCCOC)cc21
Cmax (human; oral, 35 mg, single dose, fed, healthy volunteers): 6.81 ng/mL

CC(=O)N[C@H]1CC[C@H](NC(=O)CN2CCN(c3nncc(-c4ccc(C)cc4)n3)CC2)CC1
Cmax (female human; oral, 100 mg, single dose, fasted): 1550 ng/mL

C[C@H](O)C(=O)C1=Nc2c(nc(N)[nH]c2=O)NC1
Cmax (human; oral, 20 mg/kg, single dose, healthy volunteers): 1.51 ng/mL

N[C@@H]1c2cccnc2[C@H](OC(=O)N2CCC(n3c(=O)[nH]c4ncccc43)CC2)CC[C@H]1c1cccc(F)c1F
Cmax (human; oral, 75 mg, single dose): 923 ng/mL
